Compound activity: PubChem, several laboratories
The list is not random: actives were taken first. Their share in the collection is about 3%.
MEKK2 WT-MEK5 = raises or lowers MEK5 binding to wildtype human MEKK2 PB1 domain; Q9Y2U5; binding response (% of control), % at 10 µM; AID 1531; bead flow cytometry, Alexa488-MEK5 binding to MEKK2 WT; actives lie on both sides; hit rate 1.1% among 290,000; in the data active = binding response below about 67% or above about 130%
UBC13 inh = human UBC13 polyubiquitination inhibition. P61088. UBC13 polyubiquitin chain formation, TR-FRET. inhibition, % at 20 µM. hit rate 0.47% among 330,000. AID 485273; in the data active = inhibition above about 45%, passing the limit was not always enough
Target sequence (P61088 whole entry, looked up): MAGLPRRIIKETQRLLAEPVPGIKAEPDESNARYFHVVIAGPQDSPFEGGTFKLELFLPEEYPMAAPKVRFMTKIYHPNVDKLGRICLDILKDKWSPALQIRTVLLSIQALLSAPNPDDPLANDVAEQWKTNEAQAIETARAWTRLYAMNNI
UCH37 inh = inhibitors of human deubiquitinating enzyme UCH37; Q9Y5K5; purified proteasome/UCH37, Ub-AMC cleavage fluorescence; inhibition, % (test concentration not listed); hit rate 0.33% among 330,000; AID 588478;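 active = mean inhibition over replicate wells above about 20%, limit read from the data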
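Material: human UCH37 enzyme supplied as purified proteasome complex. Measure: % inhibition of Ub-AMC cleavage fluorescence. Medium: pH 7.4 Tris-HCl (50 mM) with ovalbumin, ATP-MgCl2, DTT. Times: 30 min preincubation with enzyme, 25 min cleavage at room temperature. Detection: AMC fluorescence intensity at 355/460 nm.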
MEKK2mut PB1 HTS = signal of MEK5 binding to mutant human MEKK2 PB1 domain; bead flow cytometry, Alexa488-MEK5 binding to MEKK2 mutant; percent response, % at 10 µM; hit rate 0.35% among 290,000; AID 1530; in the data active = percent response above about 24%, passing the limit was not always enough
MEKK3 PB1 HTS = modulators (inhibitors or enhancers) of MEK5 binding to human MEKK3 PB1 domain; Q99759; bead-based flow cytometry, Alexa488-MEK5 binding to MEKK3; actives lie on both sides; 0 = blocked by unlabeled MEK5, 100 = vehicle; binding response (% of control), % at 10 µM; hit rate 1.4% among 290,000; AID 1529;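 active = binding response more than 3 SD above or below the average of its plate-row segment, actives on both sides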;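 also: Alexa488 bead fluorescence after subtracting the streptavidin-only scavenger bead signal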
Apaf-1 inh = blocks human Apaf-1 apoptosome activity | O14727 | reconstituted apoptosome caspase-3 activity, DEVD-Rh110 fluorescence | inhibition, % at 20 µM | hit rate 0.71% among 330,000; active = inhibition of at least 40% at 20 µM
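System: reconstituted apoptosome with Apaf-1, cytochrome c, caspase-9, procaspase-3, dATP; Signal: Rh110 fluorescence intensity; Schedule: 30 min compound preincubation, 50 min activation, room temperature; Reagent: cytochrome c trigger plus (Z-DEVD)2-Rh110 caspase-3 substrate.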
Casp3 counter = inhibits human caspase-3 in UBC13 counter-screen; hit rate 4% among 1,400; shares compounds with UBC13 inh; Recombinant caspase-3, Caspase-Glo 3/7 luminescence, 60 min; inhibition, % at 20 µM;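 active = mean inhibition across replicates above about 26%, limit read from the data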
Target sequence (P42574 whole entry, looked up): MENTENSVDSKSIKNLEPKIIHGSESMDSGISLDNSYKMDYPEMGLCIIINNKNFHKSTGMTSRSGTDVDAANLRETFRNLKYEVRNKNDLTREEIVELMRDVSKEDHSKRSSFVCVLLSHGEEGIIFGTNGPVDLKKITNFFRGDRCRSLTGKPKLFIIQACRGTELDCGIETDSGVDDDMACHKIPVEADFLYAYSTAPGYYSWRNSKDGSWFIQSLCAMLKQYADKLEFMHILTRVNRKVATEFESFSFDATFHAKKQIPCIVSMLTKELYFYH
UBC13 confirm = human UBC13 polyubiquitin inhibition, confirmed. AID 488859. shares compounds with UBC13 inh. UBC13 polyubiquitination, TR-FRET, biochemical. hit rate 68% among 1,400. inhibition, % at 10 µM; in the data active = inhibition above about 45%
A number is an active result; 0 = inactive; ? = inconclusive; - = no result given.

SMILES | MEKK2 WT-MEK5 | UBC13 inh | UCH37 inh | MEKK2mut PB1 HTS | MEKK3 PB1 HTS | Apaf-1 inh | Casp3 counter | UBC13 confirm
COc1ccc(N(C(=O)c2snc(C(N)=O)c2N)C(C(=O)NC2CCCC2)c2cccs2)cc1OC (stereo not given) | 0 | 64 | 0 | 0 | 0 | 0 | 0 | 0
CC1(C)Cc2c(sc(NC(=O)c3ccc4c(c3)OCCO4)c2C(N)=O)C(C)(C)N1 | 0 | 55 | 0 | 0 | 0 | 0 | 0 | 70
COc1ccccc1OCCNC(=O)c1ccccc1C | 0 | 0 | 0 | 0 | 0 | 0 | - | -
C=CCNC(=S)Nc1sc2c(c1C(=O)OCC)CCN(C(=O)OCC)C2 | 0 | 50 | 0 | 0 | 0 | 0 | 0 | ?
Cc1ccc(C(C(=O)NCC2CCCO2)N(C(=O)c2snc(C(N)=O)c2N)c2ccc3c(c2)OCCO3)cc1 (stereo not given) | 0 | 56 | 0 | 0 | 0 | 0 | 0 | 79
Cc1ccc(-c2nc(SCC(=O)NCCN3C(=O)CSC3=O)[nH]c2-c2ccc(C)cc2)cc1 | - | 0 | - | - | - | 0 | - | -
O=C(CSc1nncn1-c1ccccc1)NC1CCCc2ccccc21 (stereo not given) | 0 | 0 | 0 | 0 | 0 | 0 | - | -
O=C(/C=C/c1ccc(Cl)c(Cl)c1)NCCCn1ccnc1 | 0 | 0 | 0 | 0 | 0 | 0 | - | -
Cc1cccc(C)c1OCc1cc(C(=O)N2CCN3CCCC3C2)no1 (stereo not given) | 0 | 0 | 0 | 0 | 0 | 0 | - | -
c1ccc2c(c1)oc1c(Nc3ccc(CN4CCOCC4)cc3)ncnc12 | 0 | 0 | 0 | 0 | 0 | 0 | - | -
CCC(C)[C@H]1CN=C(N)N1CCc1cccc2ccccc12 (stereo not given in full) | 0 | 45.1 | 0 | 0 | 0 | 0 | 0 | 50.8
Cc1ccc(N(C(=O)c2snc(C(N)=O)c2N)C(C(=O)NCCC(C)C)c2ccco2)cc1 (stereo not given) | 0 | 74 | 0 | 0 | 0 | 0 | 0 | 62
CCOc1ccc(C(=O)Nc2ccc(S(=O)(=O)N3CCOCC3)cc2)cc1OCC | 0 | 0 | 0 | 0 | 0 | 0 | - | -
CCOC(=O)N1CCN(C(=O)C(=O)Nc2sc3c(c2C(N)=O)CC(C)(C)OC3)CC1 | 0 | 63 | 0 | 0 | 0 | 0 | 0 | 90
Cc1cccc(OCc2n(CC(=O)OC3CC(C)CCC3C(C)C)c3ccccc3[n+]2C)c1 (stereo not given) | 183 | 59 | 0 | 0 | 0 | 50 | 0 | 92
CC(O)[C@H]1CNC(=O)C(=O)N1CCc1cccc(F)c1 (stereo not given in full) | 0 | 0 | 0 | 0 | 0 | 0 | - | -
COc1ccc(-c2nnc(SCC(=O)Nc3cc(F)ccc3C)o2)cc1 | 0 | 47 | 0 | 0 | 0 | 0 | 0 | 0
CCN(CC)c1ccc(NC(=O)CN2C(=O)CC(C)(C)S(=O)(=O)c3ccccc32)c(C)c1 | 0 | 0 | 0 | 0 | 0 | 0 | - | -
COc1cc2[nH]c(=S)nc(NC3CCCCCC3)c2cc1OC | 0 | 0 | 0 | 0 | 0 | 0 | - | -
COc1cccc(/C=C2/Sc3ccc(C(=O)NCCN4CCCC4)cc3NC2=O)c1 | 188 | 50 | 0 | 30 | 0 | 0 | 0 | 74
O=C1c2cccc3cccc(c23)C(=O)N1CCN1CCN(CC(O)COCc2ccc(Cl)cc2)CC1 (stereo not given) | 0 | 98.1 | 0 | 0 | 0 | 0 | 0 | 108.4
Cc1ccc2nc(Cc3ccc(N)cc3)[nH]c2c1 | 0 | 0 | 0 | 0 | 0 | 0 | - | -
COCCCNC(=O)c1c(N)n(-c2ccc(S(N)(=O)=O)cc2)c2nc3ccccc3nc12 | - | 0 | - | - | - | 0 | - | -
CC(C)c1ccc(NC(=O)C[n+]2ccn(C3=C([O-])c4ccccc4C3=O)c2)cc1 | 0 | 56 | 0 | 0 | 0 | 0 | 0 | 47
CCOc1ccc(N(C(=O)c2snc(C(N)=O)c2N)C(C(=O)NC2CCCC2)C(C)C)cc1 (stereo not given) | 0 | 70 | 0 | 0 | 0 | 0 | 0 | 78
Cc1ccc(NC(=O)C2CCCN(C(=O)c3ccc(Cl)cc3)C2)c(C)c1 (stereo not given) | 0 | 0 | 0 | 0 | 0 | 0 | - | -
